# Source: PMC3867294 (Biochemical and biophysical research communications, 2013)
# Legend:
# [1] = test system: LPS-mediated inflammation in rats; type: in vivo; settings: n=3 rats/group
# [2] = test system: LPS-mediated inflammation in rats; experiment: Protocol 1: plasma cytokines; type: in vivo, Sprague-Dawley rats
# [3] = test system: liver inflammation in endotoxemic rats; experiment: Liver histology; type: in vivo, Sprague-Dawley rats; settings: 2.5 mg/kg mR18L i.p. without LPS; H&E sections; n=3
# In short: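 Male Sprague-Dawley rats received test compound 2.5 mg/kg i.p., with or without LPS 5 mg/kg i.p. one minute before, and were killed at 2 h. Liver was formalin-fixed, paraffin-embedded, cut at 5 μm and H&E-stained. A blinded pathologist scored it subjectively. Segmented neutrophils were counted at x40, 30 fields from 10 random portal areas. n=3 control, n=4 LPS groups.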
# iNOS (NOS2) in rat liver = experiment: iNOS expression in liver tissue by immunoblotting; type: in vivo, Sprague-Dawley rats; settings: 2.5 mg/kg mR18L with 5 mg/kg LPS; 2h post LPS; immunoblot, n=6 in LPS groups; P<0.05 vs LPS alone
# [4] = test system: endotoxin activity of LPS; experiment: Endotoxin activity in rat plasma by LAL assay, protocol 1; type: in vivo, Sprague-Dawley rats; settings: 2h post 5 mg/kg LPS and 2.5 mg/kg mR18L, n=5-7/group, P<0.05 vs LPS alone
# In short: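 Adult male Sprague-Dawley rats (322±8 g) got E. coli 026:B6 LPS at 5 mg/kg i.p. and, one minute later, test compound at 2.5 mg/kg i.p. at a different site. Rats were killed at 2 h and the plasma was frozen. Endotoxin activity was read by kinetic-colorimetric LAL assay, n=5–7/group. Groups were compared by one-way ANOVA with Bonferroni, mean±SEM.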
# [5] = test system: LPS-mediated inflammation in rats; experiment: Protocol 2: mR18L one hour post LPS, rat plasma at 6h post LPS; type: in vivo, Sprague-Dawley rats; settings: 2.5 mg/kg mR18L one hour post 5 mg/kg LPS
# In short: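 Rats got LPS (E. coli 026:B6, 5 mg/kg i.p.), then test compound 2.5 mg/kg one hour later; n=5/group. Plasma was taken at baseline and 6 h. Measures: cholesterol and triglycerides by kit; IL-6 and IL-10 by ELISA; endotoxin by kinetic LAL. PON1 was read as paraoxon-driven 4-nitrophenol release at 405 nm. Tests: paired t-test vs baseline, unpaired vs LPS.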
# [6] = test system: atherosclerosis and plasma cholesterol in mouse models; settings: oral and intravenous administration; cited from earlier work
# [7] = cited from earlier work
# hepatocytes = settings: in-vitro; cited from earlier work
# [8] = 2.5 mg/kg mR18L i.p. one minute post 5 mg/kg LPS, 2h post LPS, n=5-7 rats/group
substance,measurement,setting,value
"Ac-GFRRFLGSWARIYRAFVG-NH2 [mR18L, Ac-G-F-R-R-F-L-G-S-W-A-R-I-Y-R-A-F-V-G-NH2]",tolerance to mR18L,"[1]; 1, 2.5 and 5 mg/kg mR18L i.p. one minute post 5 mg/kg LPS i.p.",All rats demonstrated tolerance
same,LPS-mediated plasma elevation of TNF-α,"[1]; starting at the lowest tested dose of 1 mg/kg mR18L i.p., 5 mg/kg LPS",significantly reduced
same,LPS-mediated elevation of plasma IL-6,[2]; [8],significantly reduced
same,LPS-mediated elevation of plasma TNF-α,[2]; [8],significantly reduced
same,plasma anti-inflammatory cytokine IL-10,[2]; [8],without significantly reducing
same,"normal levels of TNF-α, IL-6 and IL-10 in rat plasma, mR18L administered alone","[2]; 2.5 mg/kg mR18L i.p. without LPS, 2h, n=5 rats/control group",no effects
same,"liver morphology and histology, mR18L alone",[3],normal morphological and histological features without signs of inflammation or tissue damage
same,LPS-mediated iNOS elevation in liver,iNOS (NOS2) in rat liver,reduced
same,endotoxin activity in plasma of LPS-treated rats,[4],significantly reduced
same,increase of plasma PON1 activity in LPS-treated rats,"[5]; n=5, P<0.05 vs baseline",15%
same,LPS-mediated elevation of plasma triglyceride,[5]; n=5 rats/group,reduced
same,plasma cholesterol,[5]; n=5 rats/group,not affecting
same,reduction of plasma levels of IL-6,"[5]; n=5 rats/group, vs LPS",57%
same,reduction of plasma levels of IL-10,"[5]; n=5 rats/group, vs LPS",38%
same,increase of IL-10 to IL-6 ratio,[5]; not shown,24%
same,reduction of plasma endotoxin activity,"[5]; LAL assay, n=5 rats/group, vs LPS",30%
same,atherosclerotic lesion formation,[6],inhibited
same,"plasma cholesterol levels, mainly VLDL",[6],decreased
same,lytic properties relative to 18L,[7],substantially reduced lytic properties
same,uptake of atherogenic lipoproteins by hepatocytes,hepatocytes,able to enhance uptake
